From ChEMBL document CHEMBL1938283, “Novel diamino imidazole and pyrrole-containing polyamides: Synthesis and DNA binding studies of mono- and diamino-phenyl-ImPy*Im polyamides designed to target 5'-ACGCGT-3'” (Bioorg Med Chem, 2012) come the findings set out here.

In general, ΔTm refers to the change in melting temperature against a reference sample.

For data set [1], the system named is Nucleic Acid. Nature of the data set: Binding affinity to 5'-AGCGCT-3' sequence in 125 bp 5'-[32P]-radiolabeled DNA at 100 uM after 30 mins by DNase1 footprinting analysis. The data set is classed as nucleic-acid assay. Summed up:
(§1)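 A 125 bp radiolabeled PCR fragment was incubated 30 min at room temperature with polyamide in 10 mM Tris, 10 mM NaCl, pH 7. DNase I (0.02 U, with Mg2+/Mn2+, pH 8.0) then cleaved for 3 min, stopped by freezing on dry ice. Products were resolved on a denaturing 10% polyacrylamide urea gel and read by autoradiography.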

The subject of data set [2] is Nucleic Acid. Put plainly: Binding affinity to 5'-AAATTT-3' DNA by surface plasmon resonance-biosensor method. It is filed as nucleic-acid assay. Summed up:
(§2)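 SPR biosensor at 25 °C. 5'-biotinylated DNA hairpins, about 400 RU, were captured on streptavidin chips, with one blank flow cell as reference. Running buffer was 0.01 M cacodylic acid pH 6.25, 0.1 M NaCl, 1 mM EDTA, 0.005% P20. Known polyamide concentrations were injected and fitted to one- or two-site models to give K1 and K2.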
(Surface plasmon resonance follows binding to a sensor surface in real time, without labels.)

The test system of data set [3] is Nucleic Acid. Nature of the data set: Binding affinity to 5'-ACGCGT-3' DNA assessed as macroscopic binding constant K1 by surface plasmon resonance-biosensor method. The data set is classed as nucleic-acid assay. Summed up: as §2
The subject of data set [4] is Nucleic Acid. Nature of the data set: Binding affinity to 5'-ACACTT-3' DNA assessed as change in melting temperature at 1:3 of DNA/compound ratio by spectrophotometry. It is filed as nucleic-acid assay. Summed up:
(§3)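 UV thermal melt (Cary spectrophotometer) of each duplex, 1 µM DNA with 3 µM polyamide, in 10 mM phosphate buffer with 12.5 mM NaCl, 1 mM EDTA, pH 6.2. ΔTM is the melting temperature of the DNA–polyamide complex minus that of duplex DNA alone.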

Data set [5] deals with Nucleic Acid. Nature of the data set: Binding affinity to 5'-ACGCGT-3' DNA assessed as macroscopic binding constant K2 by surface plasmon resonance-biosensor method. The data set is classed as nucleic-acid assay. Summed up:
as §2

Data set [6] concerns Nucleic Acid. Put plainly: Binding affinity to 5'-ACGCGT-3' DNA at 9:500 of DNA/compound ratio by CD spectral analysis. The data set is classed as nucleic-acid assay.
The subject of data set [7] is Nucleic Acid. Nature of the data set: Binding affinity to 5'-ACCGGT-3' sequence in 125 bp 5'-[32P]-radiolabeled DNA at 100 uM after 30 mins by DNase1 footprinting analysis. The data set is classed as nucleic-acid assay. Summed up:
as §1

Data set [8] deals with Nucleic Acid. Nature of the data set: Binding affinity to 5'-AAGCTA-3' DNA assessed as macroscopic binding constant K1 by surface plasmon resonance-biosensor method. The data set is classed as nucleic-acid assay. Summed up: as §2
In data set [9] the test system is Nucleic Acid. Nature of the data set: Binding affinity to 5'-AAGCTA-3' DNA assessed as macroscopic binding constant K2 by surface plasmon resonance-biosensor method. The data set is classed as nucleic-acid assay. Summed up: as §2
For data set [10], the system named is Nucleic Acid. Nature of the data set: Binding affinity to 5'-ACGCGT-3' DNA assessed as change in melting temperature at 1:3 of DNA/compound ratio by spectrophotometry. The data set is classed as nucleic-acid assay. Summed up: as §3
The subject of data set [11] is Nucleic Acid. Nature of the data set: Binding affinity to 5'-ACGCGT-3' DNA at 30:80 of DNA/compound ratio by isothermal titration calorimetry. The data set is classed as nucleic-acid assay. Summed up:
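ITC by the model-free method at 25 °C in 0.01 M cacodylic acid. Polyamide at 80 µM was injected into 30 µM DNA in 30 × 10 µL injections, every 300 s after a 300 s delay, up to a mole ratio of about 0.6:1. Integrated heats were corrected for nonspecific heats including dilution, and normalized ΔH was fitted linearly against mole ratio.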

Data set [12] has as its system Nucleic Acid. Put plainly: Binding affinity to 5'-ACGCGT-3' DNA by surface plasmon resonance-biosensor method. It is filed as nucleic-acid assay. Summed up: as §2
Data set [13] deals with Nucleic Acid. Nature of the data set: Binding affinity to 5'-ACGCGT-3' sequence in 125 bp 5'-[32P]-radiolabeled DNA at 20 uM after 30 mins by DNase1 footprinting analysis. It is filed as nucleic-acid assay. Summed up:
as §1

In data set [14] the test system is Nucleic Acid. Put plainly: Binding affinity to DNA minor-groove 5'-ACGCGT-3' sequence at 9:500 of DNA/compound ratio by CD spectral analysis. It is filed as nucleic-acid assay.
For data set [15], the system named is Nucleic Acid. Nature of the data set: Binding affinity to 5'-ACACGT-3' sequence in 125 bp 5'-[32P]-radiolabeled DNA at 100 uM after 30 mins by DNase1 footprinting analysis. It is filed as nucleic-acid assay. Summed up:
as §1

In data set [16] the test system is Nucleic Acid. Nature of the data set: Binding affinity to 5'-AAATTT-3' DNA assessed as change in melting temperature at 1:3 of DNA/compound ratio by spectrophotometry. It is filed as nucleic-acid assay. Summed up: as §3
The test system of data set [17] is Nucleic Acid. Nature of the data set: Binding affinity to 5'-AAGCTA-3' DNA by surface plasmon resonance-biosensor method. It is filed as nucleic-acid assay. Summed up:
as §2

Data set [18] deals with Nucleic Acid. Put plainly: Binding affinity to 5'-ACGCGT-3' sequence in 125 bp 5'-[32P]-radiolabeled DNA at 0.5 uM after 30 mins by DNase1 footprinting analysis. It is filed as nucleic-acid assay. Summed up:
as §1

In data set [19] the test system is Nucleic Acid. Nature of the data set: Binding affinity to DNA minor-groove 5'-ACGCGT-3' sequence. The data set is classed as nucleic-acid assay.
Data set [20] concerns Nucleic Acid. Put plainly: Binding affinity to 5'-AAATTT-3' DNA assessed as macroscopic binding constant K1 by surface plasmon resonance-biosensor method. It is filed as nucleic-acid assay. Summed up: as §2
Data set [21] has as its system Nucleic Acid. Put plainly: Binding affinity to DNA minor-groove 5'-ACCGGT-3' sequence. The data set is classed as nucleic-acid assay.
In data set [22] the test system is Nucleic Acid. Put plainly: Binding affinity to 5'-ACGCGT-3' sequence in 125 bp 5'-[32P]-radiolabeled DNA at 0.05 uM after 30 mins by DNase1 footprinting analysis. The data set is classed as nucleic-acid assay. Summed up: as §1
In data set [23] the test system is Nucleic Acid. Put plainly: Binding affinity to 5'-AAATTT-3' DNA. It is filed as nucleic-acid assay.
Data set [24] in a line: Solubility of the compound in water. The data set is classed as physicochemical. Particulars: buffer.
Data set [25] relates to Nucleic Acid. Put plainly: Binding affinity to 5'-ACACTT-3' DNA at 9:500 of DNA/compound ratio by CD spectral analysis. The data set is classed as nucleic-acid assay.
For data set [26], the system named is Nucleic Acid. Put plainly: Binding affinity to 5'-AAATTT-3' DNA at 9:500 of DNA/compound ratio by CD spectral analysis. It is filed as nucleic-acid assay.

Structures are written as SMILES. Activity calls are given as the source filed them. The calls are words filed in the database; no cut-off is given here.

Regarding `CN(C)CCNC(=O)c1nc(NC(=O)c2cc(NC(=O)c3nc(NC(=O)c4ccccc4)cn3C)cn2C)cn1C`, the result in the data set on Nucleic Acid [1], in the data set on Nucleic Acid [2], with Nucleic Acid [7] and in the data set with Nucleic Acid [15] was inactive. The K worked out at 6.1 ×10⁴ /M in the data set on Nucleic Acid [3], 3.7 ×10⁸ /M in the data set with Nucleic Acid [5], 2.3 ×10⁵ /M with Nucleic Acid [8] and 2.8 ×10⁵ /M in the data set with Nucleic Acid [9]. Further, the ΔTm in the data set with Nucleic Acid [4] came out at 0 °C; in the data set on Nucleic Acid [10], 9 °C; with Nucleic Acid [16], 0 °C. In addition, the result with Nucleic Acid [6], with Nucleic Acid [11], in the data set with Nucleic Acid [13] and with Nucleic Acid [14] was Active. Moreover, the Kb in the data set with Nucleic Acid [12] was 4.8 ×10⁶ /M; with Nucleic Acid [17], 2.5 ×10⁵ /M.

On to `CN(C)CCNC(=O)c1nc(NC(=O)c2cc(NC(=O)c3nc(NC=O)cn3C)cn2C)cn1C`, for which the result with Nucleic Acid [18] and in the data set with Nucleic Acid [22] was Active. Moreover, the K worked out at 1.9 ×10⁸ /M in the data set with Nucleic Acid [19]; 5.3 ×10⁴ /M with Nucleic Acid [20]; 2.2 ×10⁵ /M with Nucleic Acid [21]; 1.9 ×10⁸ /M with Nucleic Acid [3]; 5.3 ×10⁴ /M with Nucleic Acid [23]. Besides, the shift in melting temperature (ΔTm) in the data set on Nucleic Acid [10] came to 9 °C; in the data set on Nucleic Acid [16], 1 °C.

Consider `CN(C)CCNC(=O)c1nc(NC(=O)c2cc(NC(=O)c3nc(NC=O)cn3C)cn2CCCN)cn1C.Cl`, for which the solubility result in data set [24] is reported as “soluble”.

With `CN(C)CCNC(=O)c1nc(NC(=O)c2cc(NC(=O)c3nc(NC(=O)c4ccccc4)cn3C)cn2CCCN)cn1C`, the outcome with Nucleic Acid [18], in the data set with Nucleic Acid [25], in the data set with Nucleic Acid [6], with Nucleic Acid [26], in the data set on Nucleic Acid [11] and in the data set on Nucleic Acid [14] was Active. Further, the result in the data set with Nucleic Acid [2] was inactive. Further, the K in the data set with Nucleic Acid [3] is 8.7 ×10⁵ /M; with Nucleic Acid [5], 2.7 ×10⁸ /M; in the data set on Nucleic Acid [8] it was 2.9 ×10⁵ /M; with Nucleic Acid [9] it was 1.2 ×10⁷ /M. Further, the ΔTm was 0 °C with Nucleic Acid [4], > 25 °C with Nucleic Acid [10] and 7.6 °C with Nucleic Acid [16]. In addition, the results for the Kb in the data set with Nucleic Acid [12] and in the data set on Nucleic Acid [17] were 1.5 ×10⁷ /M and 2.1 ×10⁶ /M, respectively.
